Laboratory results taken from ChEMBL document CHEMBL4813968, “Synthesis and evaluation of 3'-fluorinated 7-deazapurine nucleosides as antikinetoplastid agents” (Eur J Med Chem, 2021).
pEC50: −log10 of the molar value.

Experiments:
Trypanosoma cruzi = test: Antitrypanosomal activity against Trypanosoma cruzi Tulahuen CL2 infected in human MRC5 cells assessed as inhibition of parasite growth incubated for 7 days by chlorophenol red-fl-D-galactopyranoside based spectrophotometric analysis; type: functional, organism-based; details: Tulahuen CL2, MRC5, 168 h
Outline: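 T. cruzi Tulahuen CL2 β-galactosidase strain was maintained on MRC-5_SV2 cells. Wells held 4×10³ cells plus 4×10⁴ parasites with a 10-point 4-fold compound series, final DMSO <1%. After 7 days at 37 °C, 5% CO₂, substrate was added and absorbance read at 540 nm after 4 h at 37 °C. IC₅₀ was taken from % reduction versus infected and uninfected controls.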

[1] = test system: Trypanosoma brucei rhodesiense; test: Antitrypanosomal activity against Trypanosoma brucei rhodesiense assessed as parasite growth inhibition; type: functional, organism-based
[2] = Selectivity index, ratio of EC50 for cytotoxicity against human MRC5 cells to EC50 for antitrypanosomal activity against Trypanosoma cruzi Tulahuen CL2 infected in human MRC5 cells; type: toxicity, cell-based; details: read-out: Ratio EC50
Outline: (§1)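 Selectivity index is the MRC-5 EC₅₀ divided by the parasite EC₅₀.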

[3] = Selectivity index, ratio of EC50 for cytotoxicity against mouse primary macrophage to EC50 for antileishmanial activity against Leishmania infantum MHOM/MA(BE)/67 infected in mouse primary peritoneal macrophages; type: toxicity; details: read-out: Ratio EC50
[4] = test system: Trypanosoma brucei brucei; test: Antitrypanosomal activity against Trypanosoma brucei brucei assessed as parasite growth inhibition; type: functional, organism-based
[5] = Selectivity index, ratio of EC50 for human MRC5 cells to EC50 for antitrypanosomal activity against Trypanosoma brucei brucei; type: toxicity; details: read-out: Ratio EC50; outline: as §1
Leishmania infantum = test: Antileishmanial activity against Leishmania infantum MHOM/MA(BE)/67 infected in mouse primary peritoneal macrophages treated 2 hrs post-infection and incubated for 5 days by Giemsa staining based microscopic analysis; type: functional, organism-based; details: MHOM/MA(BE)/67, Peritoneal macrophage
Outline: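 Peritoneal macrophages from mice, harvested 2 days after 2% potato starch stimulation, infected after 48 h with L. infantum in supplemented RPMI-1640 with 5% FCS. Compounds were added 2 h post-infection as a 10-point 4-fold dilution series, final DMSO <1%, and incubated 5 days at 37 °C, 5% CO₂. Amastigotes per macrophage were counted after 10% Giemsa staining, and IC₅₀ was taken from % reduction versus untreated-infected controls.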

[6] = Selectivity index, ratio of EC50 for human MRC5 cells to EC50 for antitrypanosomal activity against Trypanosoma brucei rhodesiense; type: toxicity; details: read-out: Ratio EC50; outline: as §1
MRC5 = test: Cytotoxicity against human MRC5 cells assessed as reduction in cell viability after 3 days by resazurin dye based fluorimetric analysis; details: MRC5, 72 h
Outline: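 MRC-5_SV2 cells, 1.5×10⁵ cells/mL in MEM with Earl's salts, L-glutamine, NaHCO₃ and 5% inactivated FCS, were exposed 3 days at 37 °C, 5% CO₂ to a 10-point 4-fold dilution series, final DMSO <1%. Resazurin was added for 4 h, fluorescence read at ex 550/em 590 nm, and IC₅₀ derived versus untreated and medium controls.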

Macrophage = test: Cytotoxicity against mouse primary macrophage cells assessed as reduction in cell viability; type: cell-based
Outline: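 Macrophage toxicity was scored microscopically within the L. infantum assays, using cell detachment, lysis and granulation. At least 500 cells over adjacent fields were scored semi-quantitatively, and CC₅₀ was taken from % reduction in normal cells versus untreated controls.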

| SMILES | pEC50 (Trypanosoma cruzi) | pEC50 [1] | selectivity ratio [2] | selectivity ratio [3] | pEC50 [4] | selectivity ratio [5] | pEC50 (Leishmania infantum) | selectivity ratio [6] | pEC50 (MRC5) | pEC50 (Macrophage) |
| --- | --- | --- | --- | --- | --- | --- | --- | --- | --- | --- |
| Nc1ncnc2c1c(I)cn2[C@@H]1O[C@H](CO)[C@@H](F)[C@H]1O | 7.41 | 8.11 | 170 | 9 | 7.49 | 201 | 5.63 | 826 | 5.18 | 4.66 |
| Nc1ncnc2c1c(-c1ccc(F)cc1)cn2[C@@H]1O[C@H](CO)[C@H](F)[C@H]1O | 5.84 | 4.85 | > 44 | 1 | 4.79 | > 4 | 4.65 | > 5 | < 4.19 | 4.49 |
| Cc1cn([C@@H]2O[C@H](CO)[C@@H](F)[C@H]2O)c2ncnc(N)c12 | 4.88 | 6.68 | > 5 | > 2 | 6.02 | > 67 | 4.42 | > 312 | < 4.19 | < 4.19 |
| C=Cc1cn([C@@H]2O[C@H](CO)[C@@H](F)[C@H]2O)c2ncnc(N)c12 | 6.19 | 6.47 | 31 | > 1 | 6.09 | 25 | 4.41 | 59 | 4.69 | < 4.19 |
| Nc1ncnc2c1c(-c1ccc(Cl)cc1)cn2[C@@H]1O[C@H](CO)[C@@H](F)[C@H]1O | 6.13 | 5.29 | 23 | 3 | 5.15 | 2 | 4.90 | 2 | 4.77 | 4.49 |
| Nc1ncnc2c1c(-c1ccc(Cl)c(Cl)c1)cn2[C@@H]1O[C@H](CO)[C@@H](F)[C@H]1O | 6.66 | 5.81 | 19 | 3 | 5.57 | 1 | 5.55 | 2 | 5.38 | 5.10 |
| Nc1ncnc2c1c(Br)cn2[C@@H]1O[C@H](CO)[C@H](F)[C@H]1O | 5.13 | 8.31 | < 1 | 2 | 7.49 | 23 | 5.09 | 152 | 6.12 | 4.70 |
| Nc1ncnc2c1c(-c1ccc(Cl)cc1)cn2[C@@H]1O[C@H](CO)[C@H](F)[C@H]1O | 6.77 | 5.64 | 130 | 1 | 5.28 | 4 | 5.30 | 10 | 4.66 | 5.10 |
| NC(=O)c1cn([C@@H]2O[C@H](CO)[C@@H](F)[C@H]2O)c2ncnc(N)c12 | 5.15 | 6.92 | < 1 | 1 | 5.63 | 1 | 4.49 | 20 | 5.62 | 4.49 |
| Nc1ncnc2c1c(-c1ccccc1)cn2[C@@H]1O[C@H](CO)[C@@H](F)[C@H]1O | 5.04 | 4.49 | > 7 | 1 | 4.49 | > 2 | 4.29 | > 1 | < 4.19 | < 4.19 |
| COc1ccc(-c2cn([C@@H]3O[C@H](CO)[C@@H](F)[C@H]3O)c3ncnc(N)c23)cc1 | 5.06 | 4.59 | 2 | 1 | 4.36 | < 1 | 4.49 | < 1 | 4.85 | 4.49 |
| C#Cc1cn([C@@H]2O[C@H](CO)[C@@H](F)[C@H]2O)c2ncnc(N)c12 | 7.40 | 7.70 | 4 | 1 | 7.40 | 4 | 6.89 | 7 | 6.80 | 6.89 |
| Cc1cc(-c2cn([C@@H]3O[C@H](CO)[C@H](F)[C@H]3O)c3ncnc(N)c23)ccc1Cl | 6.12 | 5.44 | 28 | 1 | 5.14 | 3 | 5.27 | 6 | 4.68 | 5.10 |
| Nc1ncnc2c1c(-c1ccc(Cl)c(Cl)c1)cn2[C@@H]1O[C@H](CO)[C@H](F)[C@H]1O | > 6.68 | 5.76 | 35 | 2 | 5.63 | 3 | 5.41 | 4 | 5.13 | 5.10 |
| Nc1ncnc2c1c(-c1ccc(Cl)c(F)c1)cn2[C@@H]1O[C@H](CO)[C@H](F)[C@H]1O | 6.38 | 5.84 | 44 | 1 | 5.37 | 4 | 5.23 | 13 | 4.73 | 5.10 |
